Source: ChEMBL document CHEMBL4689842, “EUbOPEN Chemogenomics Library wave 1” (2021)

Test system: Fibroblast
Test: Multiplex assay against human fibroblast
Format: toxicity, cell-based
How it was run: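 Compound was added to live cells that had been stained at seeding with Hoechst33342, BioTracker Green Microtubule Cytoskeleton Dye, MitoTracker Red and Annexin V Alexa Fluor 680, and imaging followed on a CQ1 microscope at 37°C and 5% CO2. CellPathfinder machine-learning gating divided cells into Hoechst high-intensity objects or normal cells, normal cells into healthy, pyknosed or fragmented nuclei, and pyknosed cells into mitotic or apoptotic. Tubulin, mitochondrial-mass and membrane-permeability phenotypes are per cents of healthy-nucleus cells.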

[1] = 12 h, 1 µM, compound concentration 1 uM, replicate 1
[2] = 12 h, 1 µM, compound concentration 1 uM, replicate 2
[3] = 12 h, 10 µM, compound concentration 10 uM, replicate 1
[4] = 12 h, 10 µM, compound concentration 10 uM, replicate 2
[5] = 24 h, 1 µM, compound concentration 1 uM, replicate 1
[6] = 24 h, 1 µM, compound concentration 1 uM, replicate 2
[7] = 24 h, 10 µM, compound concentration 10 uM, replicate 1
[8] = 24 h, 10 µM, compound concentration 10 uM, replicate 2
[9] = 48 h, 1 µM, compound concentration 1 uM, replicate 1
[10] = 48 h, 1 µM, compound concentration 1 uM, replicate 2
[11] = 48 h, 10 µM, compound concentration 10 uM, replicate 1
[12] = 48 h, 10 µM, compound concentration 10 uM, replicate 2

SMILES: Cl.O=C(O)c1cc(-c2ccc(C3CCNCC3)cc2)c2ccc(-c3ccc(C(F)(F)F)cc3)cc2c1
- Population Apoptotic (%) [1]: 65%
- Population Fragmented Nuclei (%) [1]: 31%
- Population Healthy Nuclei (%) [1]: 31%
- Population Hoechst High Intensity Objects (%) [1]: 20%
- Population Membrane Permeable-Phenotype (%) [1]: 31%
- Population Mitochondria Different-Phenotype (%) [1]: 5%
- Population Mitotic Cells (%) [1]: 34%
- Population Normal (%) [1]: 79%
- Population Pyknosed Nuclei (%) [1]: 37%
- Population Tubulin-Different-Phenotype (%) [1]: 21%
- Total Cell Count [1]: 77
- Population Apoptotic (%) [2]: 50%
- Population Fragmented Nuclei (%) [2]: 11%
- Population Healthy Nuclei (%) [2]: 83%
- Population Hoechst High Intensity Objects (%) [2]: 5%
- Population Membrane Permeable-Phenotype (%) [2]: 3%
- Population Mitochondria Different-Phenotype (%) [2]: 16%
- Population Mitotic Cells (%) [2]: 50%
- Population Normal (%) [2]: 94%
- Population Pyknosed Nuclei (%) [2]: 5%
- Population Tubulin-Different-Phenotype (%) [2]: 36%
- Total Cell Count [2]: 60
- Population Apoptotic (%) [3]: 62%
- Population Fragmented Nuclei (%) [3]: 27%
- Population Healthy Nuclei (%) [3]: 40%
- Population Hoechst High Intensity Objects (%) [3]: 18%
- Population Membrane Permeable-Phenotype (%) [3]: 5%
- Population Mitochondria Different-Phenotype (%) [3]: 20%
- Population Mitotic Cells (%) [3]: 37%
- Population Normal (%) [3]: 81%
- Population Pyknosed Nuclei (%) [3]: 32%
- Population Tubulin-Different-Phenotype (%) [3]: 57%
- Total Cell Count [3]: 122
- Population Apoptotic (%) [4]: 60%
- Population Fragmented Nuclei (%) [4]: 14%
- Population Healthy Nuclei (%) [4]: 64%
- Population Hoechst High Intensity Objects (%) [4]: 14%
- Population Membrane Permeable-Phenotype (%) [4]: 10%
- Population Mitochondria Different-Phenotype (%) [4]: 13%
- Population Mitotic Cells (%) [4]: 40%
- Population Normal (%) [4]: 85%
- Population Pyknosed Nuclei (%) [4]: 21%
- Population Tubulin-Different-Phenotype (%) [4]: 23%
- Total Cell Count [4]: 38
- Population Apoptotic (%) [5]: 62%
- Population Fragmented Nuclei (%) [5]: 24%
- Population Healthy Nuclei (%) [5]: 47%
- Population Hoechst High Intensity Objects (%) [5]: 21%
- Population Membrane Permeable-Phenotype (%) [5]: 44%
- Population Mitochondria Different-Phenotype (%) [5]: 7%
- Population Mitotic Cells (%) [5]: 37%
- Population Normal (%) [5]: 78%
- Population Pyknosed Nuclei (%) [5]: 28%
- Population Tubulin-Different-Phenotype (%) [5]: 44%
- Total Cell Count [5]: 73
- Population Apoptotic (%) [6]: 20%
- Population Fragmented Nuclei (%) [6]: 11%
- Population Healthy Nuclei (%) [6]: 79%
- Population Hoechst High Intensity Objects (%) [6]: 3%
- Population Membrane Permeable-Phenotype (%) [6]: 4%
- Population Mitochondria Different-Phenotype (%) [6]: 9%
- Population Mitotic Cells (%) [6]: 80%
- Population Normal (%) [6]: 96%
- Population Pyknosed Nuclei (%) [6]: 9%
- Population Tubulin-Different-Phenotype (%) [6]: 30%
- Total Cell Count [6]: 62
- Population Apoptotic (%) [7]: 53%
- Population Fragmented Nuclei (%) [7]: 35%
- Population Healthy Nuclei (%) [7]: 36%
- Population Hoechst High Intensity Objects (%) [7]: 15%
- Population Membrane Permeable-Phenotype (%) [7]: 12%
- Population Mitochondria Different-Phenotype (%) [7]: 27%
- Population Mitotic Cells (%) [7]: 46%
- Population Normal (%) [7]: 84%
- Population Pyknosed Nuclei (%) [7]: 28%
- Population Tubulin-Different-Phenotype (%) [7]: 62%
- Total Cell Count [7]: 131
- Population Apoptotic (%) [8]: 61%
- Population Fragmented Nuclei (%) [8]: 17%
- Population Healthy Nuclei (%) [8]: 61%
- Population Hoechst High Intensity Objects (%) [8]: 8%
- Population Membrane Permeable-Phenotype (%) [8]: 7%
- Population Mitochondria Different-Phenotype (%) [8]: 5%
- Population Mitotic Cells (%) [8]: 38%
- Population Normal (%) [8]: 91%
- Population Pyknosed Nuclei (%) [8]: 20%
- Population Tubulin-Different-Phenotype (%) [8]: 16%
- Total Cell Count [8]: 56
- Population Apoptotic (%) [9]: 50%
- Population Fragmented Nuclei (%) [9]: 30%
- Population Healthy Nuclei (%) [9]: 40%
- Population Hoechst High Intensity Objects (%) [9]: 20%
- Population Membrane Permeable-Phenotype (%) [9]: 48%
- Population Mitochondria Different-Phenotype (%) [9]: 0%
- Population Mitotic Cells (%) [9]: 50%
- Population Normal (%) [9]: 79%
- Population Pyknosed Nuclei (%) [9]: 29%
- Population Tubulin-Different-Phenotype (%) [9]: 40%
- Total Cell Count [9]: 78
- Population Apoptotic (%) [10]: 100%
- Population Fragmented Nuclei (%) [10]: 16%
- Population Healthy Nuclei (%) [10]: 82%
- Population Hoechst High Intensity Objects (%) [10]: 8%
- Population Membrane Permeable-Phenotype (%) [10]: 6%
- Population Mitochondria Different-Phenotype (%) [10]: 2%
- Population Mitotic Cells (%) [10]: 0%
- Population Normal (%) [10]: 91%
- Population Pyknosed Nuclei (%) [10]: 1%
- Population Tubulin-Different-Phenotype (%) [10]: 26%
- Total Cell Count [10]: 104
- Population Apoptotic (%) [11]: 76%
- Population Fragmented Nuclei (%) [11]: 42%
- Population Healthy Nuclei (%) [11]: 46%
- Population Hoechst High Intensity Objects (%) [11]: 21%
- Population Membrane Permeable-Phenotype (%) [11]: 11%
- Population Mitochondria Different-Phenotype (%) [11]: 9%
- Population Mitotic Cells (%) [11]: 23%
- Population Normal (%) [11]: 78%
- Population Pyknosed Nuclei (%) [11]: 11%
- Population Tubulin-Different-Phenotype (%) [11]: 37%
- Total Cell Count [11]: 146
- Population Apoptotic (%) [12]: 100%
- Population Fragmented Nuclei (%) [12]: 57%
- Population Healthy Nuclei (%) [12]: 38%
- Population Hoechst High Intensity Objects (%) [12]: 9%
- Population Membrane Permeable-Phenotype (%) [12]: 4%
- Population Mitochondria Different-Phenotype (%) [12]: 12%
- Population Mitotic Cells (%) [12]: 0%
- Population Normal (%) [12]: 90%
- Population Pyknosed Nuclei (%) [12]: 3%
- Population Tubulin-Different-Phenotype (%) [12]: 58%
- Total Cell Count [12]: 139
